For test [1], the target named is Carbonic anhydrase 5A, mitochondrial (Homo sapiens) (UniProt P35218). Kind of test: Binding affinity to human CA5a by phenol red dye based stopped flow CO2 hydration assay. The conditions noted are these: filed as activator. Summed up:
(§1)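 Purified recombinant human CA isoforms. CA-catalysed CO2 hydration was followed by stopped-flow with phenol red at 557 nm, taking initial rates over 10–100 s from at least six traces of the first 5–10% of reaction. Uncatalysed rates were subtracted. Activator stocks were 0.1 mM in deionised water, diluted down to 0.1 nM in assay buffer. K_A came from non-linear least-squares Michaelis–Menten fitting.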

Test [2] addresses T1, Amine oxidase [flavin-containing] A (Homo sapiens, UniProt P21397).
T1 sequence (P21397 whole entry): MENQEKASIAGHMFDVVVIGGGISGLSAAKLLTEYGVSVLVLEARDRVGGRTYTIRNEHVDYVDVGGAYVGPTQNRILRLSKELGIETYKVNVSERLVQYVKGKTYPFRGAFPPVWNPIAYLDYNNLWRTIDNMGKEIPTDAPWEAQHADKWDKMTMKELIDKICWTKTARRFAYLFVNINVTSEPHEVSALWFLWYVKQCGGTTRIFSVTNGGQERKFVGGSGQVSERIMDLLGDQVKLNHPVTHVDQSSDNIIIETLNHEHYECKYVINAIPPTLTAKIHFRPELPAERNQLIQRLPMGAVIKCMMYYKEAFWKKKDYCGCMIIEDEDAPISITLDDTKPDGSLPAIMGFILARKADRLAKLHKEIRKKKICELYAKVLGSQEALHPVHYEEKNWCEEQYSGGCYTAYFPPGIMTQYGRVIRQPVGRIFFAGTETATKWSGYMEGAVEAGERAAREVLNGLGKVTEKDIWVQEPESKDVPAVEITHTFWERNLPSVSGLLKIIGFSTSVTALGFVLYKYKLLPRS
Kind of test: Inhibition of human recombinant MAO-A assessed as inhibition of 4-hydroxyquinoline formation using kynuramine as substrate by fluorescence spectrophotometry analysis. The method, boiled down: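 Recombinant human MAO-A with kynuramine as substrate. The 4-hydroxyquinoline product was quantified by fluorescence spectrophotometry, and IC50 values were determined.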

Test [3] addresses Carbonic anhydrase 7 (Homo sapiens) (UniProt P43166). Kind of test: Binding affinity to human CA7 by phenol red dye based stopped flow CO2 hydration assay. The conditions noted are these: filed as activator. Summed up: as §1
Test [4] deals with Carbonic anhydrase 1 (Homo sapiens) (UniProt P00915). Nature of the test: Binding affinity to human CA1 by phenol red dye based stopped flow CO2 hydration assay. As to conditions: filed as activator. Summed up:
as §1

Test [5] deals with Carbonic anhydrase 2 (Homo sapiens) (UniProt P00918). Nature of the test: Binding affinity to human CA2 by phenol red dye based stopped flow CO2 hydration assay. The method, boiled down:
as §1

The target in test [6] is Carbonic anhydrase 12 (Homo sapiens) (UniProt O43570). Nature of the test: Binding affinity to human CA12 by phenol red dye based stopped flow CO2 hydration assay. As to conditions: filed as activator. Summed up:
as §1

Test [7] addresses Carbonic anhydrase 9 (Homo sapiens) (UniProt Q16790). Kind of test: Binding affinity to human CA9 by phenol red dye based stopped flow CO2 hydration assay. The conditions noted are these: filed as activator. The method, boiled down:
as §1

In test [8] the target is Carbonic anhydrase 5B, mitochondrial (Homo sapiens) (UniProt Q9Y2D0). Kind of test: Binding affinity to human CA5b by phenol red dye based stopped flow CO2 hydration assay. As to conditions: filed as activator. Summed up: as §1
Test [9] concerns the target Carbonic anhydrase 3 (Homo sapiens) (UniProt P07451). Kind of test: Binding affinity to human CA3 by phenol red dye based stopped flow CO2 hydration assay. As to conditions: filed as activator. Summed up: as §1
For test [10], the target named is Carbonic anhydrase 6 (Homo sapiens) (UniProt P23280). Kind of test: Binding affinity to human CA6 by phenol red dye based stopped flow CO2 hydration assay. The conditions noted are these: filed as activator. Summed up:
as §1

For test [11], the target named is Carbonic anhydrase 14 (Homo sapiens) (UniProt Q9ULX7). Nature of the test: Binding affinity to human CA14 by phenol red dye based stopped flow CO2 hydration assay. The conditions noted are these: filed as activator. The method, boiled down:
as §1

The target in test [12] is Carbonic anhydrase 4 (Homo sapiens) (UniProt P22748). Kind of test: Binding affinity to human CA4 by phenol red dye based stopped flow CO2 hydration assay. As to conditions: filed as activator. Summed up: as §1
Test [13] deals with Carbonic anhydrase 13 (Homo sapiens) (UniProt Q8N1Q1). Nature of the test: Binding affinity to human CA13 by phenol red dye based stopped flow CO2 hydration assay. As to conditions: filed as activator. Summed up: as §1
Test [14] addresses T2, Amine oxidase [flavin-containing] B (Homo sapiens, UniProt P27338).
T2 sequence (P27338 whole entry): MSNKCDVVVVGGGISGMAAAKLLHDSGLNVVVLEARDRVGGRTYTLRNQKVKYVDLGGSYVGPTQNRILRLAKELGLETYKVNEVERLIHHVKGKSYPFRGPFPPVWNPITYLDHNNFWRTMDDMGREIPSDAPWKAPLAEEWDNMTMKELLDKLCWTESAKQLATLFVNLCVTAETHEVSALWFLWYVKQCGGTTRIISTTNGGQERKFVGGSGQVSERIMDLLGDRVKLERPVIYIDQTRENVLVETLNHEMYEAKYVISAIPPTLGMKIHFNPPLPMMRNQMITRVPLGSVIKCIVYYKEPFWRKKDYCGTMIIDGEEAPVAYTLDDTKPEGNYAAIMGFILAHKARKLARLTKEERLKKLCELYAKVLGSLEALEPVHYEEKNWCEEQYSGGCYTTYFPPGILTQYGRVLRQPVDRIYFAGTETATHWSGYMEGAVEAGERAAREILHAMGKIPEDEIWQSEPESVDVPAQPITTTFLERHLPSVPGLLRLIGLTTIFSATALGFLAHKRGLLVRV

Some results are limits rather than exact numbers.

Chain of Carbonic anhydrase 7 (Homo sapiens) (P43166 whole entry): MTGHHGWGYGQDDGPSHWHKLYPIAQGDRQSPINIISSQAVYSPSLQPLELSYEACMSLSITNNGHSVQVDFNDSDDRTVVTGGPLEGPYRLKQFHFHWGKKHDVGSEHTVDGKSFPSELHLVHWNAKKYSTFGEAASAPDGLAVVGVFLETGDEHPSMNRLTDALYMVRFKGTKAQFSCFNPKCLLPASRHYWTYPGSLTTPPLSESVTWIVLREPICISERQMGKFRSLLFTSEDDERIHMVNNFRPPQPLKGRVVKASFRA
Chain of Carbonic anhydrase 6 (Homo sapiens) (P23280 whole entry): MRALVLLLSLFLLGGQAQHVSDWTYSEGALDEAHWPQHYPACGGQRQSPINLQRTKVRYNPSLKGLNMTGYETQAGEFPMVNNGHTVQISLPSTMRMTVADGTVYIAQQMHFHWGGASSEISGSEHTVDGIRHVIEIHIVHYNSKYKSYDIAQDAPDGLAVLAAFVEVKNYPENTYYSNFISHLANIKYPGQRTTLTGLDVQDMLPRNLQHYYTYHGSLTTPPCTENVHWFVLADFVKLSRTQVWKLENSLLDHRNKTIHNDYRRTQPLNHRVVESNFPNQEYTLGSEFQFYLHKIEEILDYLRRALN
Chain of Carbonic anhydrase 14 (Homo sapiens) (Q9ULX7 whole entry): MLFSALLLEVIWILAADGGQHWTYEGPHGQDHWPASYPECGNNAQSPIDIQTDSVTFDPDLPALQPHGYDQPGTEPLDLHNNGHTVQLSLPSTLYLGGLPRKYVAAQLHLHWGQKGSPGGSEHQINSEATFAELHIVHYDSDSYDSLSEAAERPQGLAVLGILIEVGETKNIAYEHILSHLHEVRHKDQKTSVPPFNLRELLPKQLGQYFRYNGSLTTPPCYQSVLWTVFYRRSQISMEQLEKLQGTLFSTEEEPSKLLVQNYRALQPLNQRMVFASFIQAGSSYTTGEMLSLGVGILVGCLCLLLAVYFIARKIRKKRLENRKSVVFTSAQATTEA
Chain of Carbonic anhydrase 4 (Homo sapiens) (P22748 whole entry): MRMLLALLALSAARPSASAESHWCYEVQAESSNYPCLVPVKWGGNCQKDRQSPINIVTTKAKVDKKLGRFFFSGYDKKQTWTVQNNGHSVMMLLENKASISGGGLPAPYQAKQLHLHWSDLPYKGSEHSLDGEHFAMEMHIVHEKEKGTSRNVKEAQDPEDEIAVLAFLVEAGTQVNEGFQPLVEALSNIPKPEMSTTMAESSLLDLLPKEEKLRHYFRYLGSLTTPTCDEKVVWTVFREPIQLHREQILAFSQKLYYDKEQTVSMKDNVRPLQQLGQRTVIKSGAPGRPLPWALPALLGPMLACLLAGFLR
Chain of Carbonic anhydrase 13 (Homo sapiens) (Q8N1Q1 whole entry, looked up): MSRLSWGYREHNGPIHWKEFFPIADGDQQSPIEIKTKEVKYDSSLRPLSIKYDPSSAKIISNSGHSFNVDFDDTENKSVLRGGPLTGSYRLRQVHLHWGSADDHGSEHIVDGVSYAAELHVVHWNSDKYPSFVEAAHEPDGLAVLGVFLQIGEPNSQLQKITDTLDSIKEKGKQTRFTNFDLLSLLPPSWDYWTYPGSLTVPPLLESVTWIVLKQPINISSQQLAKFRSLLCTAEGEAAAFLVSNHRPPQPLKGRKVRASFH
Chain of Carbonic anhydrase 5A, mitochondrial (Homo sapiens) (P35218 whole entry, canonical isoform): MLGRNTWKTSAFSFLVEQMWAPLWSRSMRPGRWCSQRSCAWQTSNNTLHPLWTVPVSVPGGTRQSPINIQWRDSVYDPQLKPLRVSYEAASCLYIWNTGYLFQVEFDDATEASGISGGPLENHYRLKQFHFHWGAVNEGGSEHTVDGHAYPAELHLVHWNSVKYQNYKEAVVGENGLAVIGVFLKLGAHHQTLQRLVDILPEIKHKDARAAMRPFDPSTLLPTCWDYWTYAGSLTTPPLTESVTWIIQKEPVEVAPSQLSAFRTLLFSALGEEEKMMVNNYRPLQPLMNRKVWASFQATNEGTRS
Chain of Carbonic anhydrase 5B, mitochondrial (Homo sapiens) (Q9Y2D0 whole entry): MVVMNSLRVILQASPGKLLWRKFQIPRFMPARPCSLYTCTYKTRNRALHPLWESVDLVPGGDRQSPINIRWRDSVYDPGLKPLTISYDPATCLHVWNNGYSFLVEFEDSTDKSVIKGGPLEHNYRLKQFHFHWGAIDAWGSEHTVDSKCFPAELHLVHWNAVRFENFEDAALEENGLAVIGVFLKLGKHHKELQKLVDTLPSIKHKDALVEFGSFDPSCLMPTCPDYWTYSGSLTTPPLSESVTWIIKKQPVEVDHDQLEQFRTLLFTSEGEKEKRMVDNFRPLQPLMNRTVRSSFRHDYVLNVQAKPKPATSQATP
Chain of Carbonic anhydrase 1 (Homo sapiens) (P00915 2-261 limits assumed): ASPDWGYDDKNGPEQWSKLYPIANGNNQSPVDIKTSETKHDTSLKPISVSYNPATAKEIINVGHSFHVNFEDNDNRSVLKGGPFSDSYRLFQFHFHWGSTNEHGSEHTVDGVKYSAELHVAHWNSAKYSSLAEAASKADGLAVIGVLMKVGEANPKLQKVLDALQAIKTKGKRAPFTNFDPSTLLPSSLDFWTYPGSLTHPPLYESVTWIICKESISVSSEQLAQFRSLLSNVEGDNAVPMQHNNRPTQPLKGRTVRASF
Chain of Carbonic anhydrase 12 (Homo sapiens) (O43570 whole entry): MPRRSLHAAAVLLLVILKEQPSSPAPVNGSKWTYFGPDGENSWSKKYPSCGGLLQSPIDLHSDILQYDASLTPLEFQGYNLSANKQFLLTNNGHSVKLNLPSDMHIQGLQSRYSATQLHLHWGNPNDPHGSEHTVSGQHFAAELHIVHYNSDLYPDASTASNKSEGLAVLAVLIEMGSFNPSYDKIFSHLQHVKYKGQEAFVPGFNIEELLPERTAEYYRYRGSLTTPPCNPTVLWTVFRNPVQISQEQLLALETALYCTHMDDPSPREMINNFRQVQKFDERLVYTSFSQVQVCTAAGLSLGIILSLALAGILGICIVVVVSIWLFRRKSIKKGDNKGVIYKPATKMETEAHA
Chain of Carbonic anhydrase 3 (Homo sapiens) (P07451 whole entry): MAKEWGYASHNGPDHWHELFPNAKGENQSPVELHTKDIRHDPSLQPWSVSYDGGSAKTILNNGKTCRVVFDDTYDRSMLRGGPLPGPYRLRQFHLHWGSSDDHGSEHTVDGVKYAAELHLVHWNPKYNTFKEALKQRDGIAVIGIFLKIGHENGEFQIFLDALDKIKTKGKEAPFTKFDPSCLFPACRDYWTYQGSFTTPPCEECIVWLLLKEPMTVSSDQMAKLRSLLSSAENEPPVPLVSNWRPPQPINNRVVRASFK

For the compound `CC(N)CSc1ccc(Br)cc1` (stereo unspecified), the Ka in [1] was 12.4 µM; in test [3] it was 14.8 µM; in [4], 7.7 µM; in [5], more than 100 µM; in test [6], 72.9 µM; in [7], 63.3 µM. Moreover, the Ka in test [8] stood at 22.7 µM; in test [9] it was 5.4 µM; in test [10], 61.6 µM; in test [11] it was 3.8 µM; in test [12], 7.4 µM; in [13], 54.4 µM. Also, the IC50 in [2] is 3.89 µM.

On to `COc1ccc([Te]CC(C)N)cc1` (stereo unspecified), for which the Ka is 3.3 µM in test [1]; 44.9 µM in test [3]; 4.6 µM in test [4]; more than 100 µM in [5]; 52.8 µM in test [6]; 47.9 µM in test [7]. Further, the Ka is 22.5 µM in test [8]; 77.3 µM in test [9]; 37.8 µM in test [10]; 9.5 µM in test [11]; 8.2 µM in test [12]; 38.2 µM in test [13]. Further, the values for the half-inhibitory concentration (IC50) in test [2] and in [14] were 14 µM and 84.2 µM, respectively.

As to `COc1ccc([Se]CC(C)N)cc1` (stereo unspecified), the Ka in [1] was 20.3 µM; in test [3], 23.3 µM; in test [4] it was 21.4 µM; in test [5], more than 100 µM; in test [6] it was 68.8 µM; in [7] it was 73.2 µM. The Ka in [8] is 25.8 µM; in test [9], 66.8 µM; in test [10] it was 46.4 µM; in test [11] it was 8.7 µM; in test [12], 8.7 µM; in test [13], 60.4 µM. Moreover, the IC50 in [2] was 1.21 µM; in test [14] it was 36.8 µM.

As for `CC(N)CSc1cccc(Br)c1` (stereo unspecified), the Ka in test [1] is 12.9 µM; in test [3] it was 11.4 µM; in test [4], 13.5 µM; in [5] it was more than 100 µM; in test [6], 87.9 µM; in test [7], 77.9 µM. Besides, the Ka in [8] was determined as 11.5 µM; in test [9], 91.7 µM; in test [10], 30.9 µM; in test [11] it was 2.9 µM; in [12], 2.2 µM; in test [13], 49.3 µM. In addition, the IC50 in test [2] stood at 7.82 µM.

Regarding `Cc1cccc(C)c1[Se]CC(C)N` (stereo unspecified), the Ka in test [1] was 20.9 µM; in test [3] it was 21.4 µM; in test [4], 6 µM; in test [5] it was more than 100 µM; in test [6] it was 78.2 µM; in test [7], 81.2 µM. Also, the Ka turned out to be 22.7 µM in [8]; 90.8 µM in test [9]; 31.4 µM in test [10]; 1.1 µM in test [11]; 9.5 µM in test [12]; 83.3 µM in [13]. Moreover, the results for the IC50 in test [2] and in [14] were 1.68 µM and 2.79 µM, respectively.

For the compound `CC(N)C[Te]c1ccccc1` (stereo unspecified), the Ka is 14.2 µM in [1]; 41.2 µM in test [3]; 9.9 µM in test [4]; more than 100 µM in test [5]; 52.5 µM in [6]; 22.2 µM in test [7]. In addition, the Ka in [8] came to 21.7 µM; in [9] it was 59.7 µM; in test [10] it was 73.1 µM; in [11] it was 3.2 µM; in [12], 5.9 µM; in [13], 49.7 µM. Also, the IC50 in test [2] was determined as 25.4 µM.

As to `CC(N)CSc1ccccc1Br` (stereo unspecified), the Ka in test [1] is 13.3 µM; in [3], 23.2 µM; in test [4], 9.5 µM; in test [5] it was more than 100 µM; in [6] it was 46.7 µM; in [7], 56.6 µM. Also, the Ka in test [8] was 12.8 µM; in test [9], 70.8 µM; in test [10], 55.9 µM; in test [11], 3.6 µM; in test [12], 2.4 µM; in test [13] it was 90.9 µM. Besides, the IC50 was 0.724 µM in test [2] and 64.8 µM in test [14].

`Cc1ccccc1[Se]CC(C)N` (stereo unspecified): the Ka in [1] was 20 µM; in [3], 14.2 µM; in test [4] it was 12.1 µM; in test [5] it was more than 100 µM; in [6], 51.8 µM; in test [7], 83.3 µM. Also, the Ka in test [8] stood at 23.7 µM; in test [9] it was 54.1 µM; in [10], 71.6 µM; in test [11], 4.7 µM; in [12], 2.7 µM; in [13], 49.3 µM. Also, the 50% inhibitory concentration (IC50) amounted to 5.17 µM in test [2] and 16.7 µM in test [14].

`COc1cc([Te]CC(C)N)cc(OC)c1OC` (stereo unspecified): the Ka in test [1] is 9.4 µM; in test [3], 14.3 µM; in [4] it was 9.5 µM; in test [5], more than 100 µM; in test [6], 32.7 µM; in [7] it was 85.2 µM. Besides, the Ka in test [8] came to 29.5 µM; in test [9] it was 60.6 µM; in [10], 69.2 µM; in test [11] it was 1.2 µM; in test [12] it was 4.4 µM; in test [13] it was 58.3 µM.

As for `Cc1ccc([Se]CC(C)N)cc1` (stereo unspecified), the Ka in [1] was 9.1 µM; in test [3] it was 10.4 µM; in [4] it was 5.2 µM; in [5] it was more than 100 µM; in test [6] it was 89.7 µM; in [7] it was 82.5 µM. Moreover, the Ka in test [8] stood at 15.7 µM; in [9] it was 20.3 µM; in test [10] it was 30.5 µM; in test [11], 8.3 µM; in [12], 2.2 µM; in test [13], 68.6 µM. Further, the concentration for half-maximal inhibition (IC50) in [2] was 2.03 µM; in test [14] it was 36.5 µM.

Take `CC(N)C[Se]c1ccc(N(C)C)cc1` (stereo unspecified): the Ka in test [1] is 14 µM; in [3], 12.1 µM; in test [4], 22.1 µM; in test [5] (filed as activator), 45.1 µM; in test [6], 58.5 µM; in test [7], 70.1 µM. Besides, the Ka in test [8] stood at 21.8 µM; in test [9], 72.6 µM; in [10] it was 76.5 µM; in test [11], 6.7 µM; in test [12], 9.4 µM; in test [13], 44.1 µM. Moreover, the figures for the 50% inhibitory concentration (IC50) in test [2] and in [14] were 7.15 µM and 21.3 µM, respectively.

With `Cc1ccc([Te]CC(C)N)cc1` (stereo unspecified), the Ka was 4 µM in test [1]; 21.9 µM in [3]; 8.2 µM in [4]; more than 100 µM in test [5]; 80.4 µM in test [6]; 74.4 µM in test [7]. The Ka amounted to 15.7 µM in test [8]; 73.5 µM in [9]; 23.6 µM in test [10]; 2.4 µM in test [11]; 5.3 µM in test [12]; 82.7 µM in test [13]. Moreover, in test [2], the IC50 was 6.66 µM.

Take `CC(N)C[Se]c1ccc(F)cc1` (stereo unspecified): the Ka in [1] is 13.1 µM; in test [3], 13.4 µM; in test [4] it was 19.6 µM; in test [5], more than 100 µM; in [6], 90.6 µM; in test [7], 22.8 µM. Besides, the Ka in test [8] came out at 20.2 µM; in test [9], 13.1 µM; in test [10], 48.5 µM; in test [11], 2.6 µM; in test [12], 6.1 µM; in test [13] it was 46.9 µM. The IC50 in test [2] amounted to 10.5 µM; in [14], 13.4 µM.

Usually IC50 stands for the point on the concentration scale where inhibition reaches its midpoint.

Source of the values: ChEMBL document CHEMBL5247599, “New β-arylchalcogeno amines with procognitive properties targeting Carbonic Anhydrases and Monoamine Oxidases” (Eur J Med Chem, 2022).
